Structures are written as SMILES. About 2,400 (0.73%) of roughly 330,000 compounds were called active. What follows is part of a selection rich in actives, with near analogues and random picks from the rest. Values without a mark were called inactive. The calls were made as follows: active = inhibition of at least 40% at 20 µM; inactive = the rest.

Chain of Apoptotic protease-activating factor 1 (Homo sapiens) (O14727 whole entry, looked up): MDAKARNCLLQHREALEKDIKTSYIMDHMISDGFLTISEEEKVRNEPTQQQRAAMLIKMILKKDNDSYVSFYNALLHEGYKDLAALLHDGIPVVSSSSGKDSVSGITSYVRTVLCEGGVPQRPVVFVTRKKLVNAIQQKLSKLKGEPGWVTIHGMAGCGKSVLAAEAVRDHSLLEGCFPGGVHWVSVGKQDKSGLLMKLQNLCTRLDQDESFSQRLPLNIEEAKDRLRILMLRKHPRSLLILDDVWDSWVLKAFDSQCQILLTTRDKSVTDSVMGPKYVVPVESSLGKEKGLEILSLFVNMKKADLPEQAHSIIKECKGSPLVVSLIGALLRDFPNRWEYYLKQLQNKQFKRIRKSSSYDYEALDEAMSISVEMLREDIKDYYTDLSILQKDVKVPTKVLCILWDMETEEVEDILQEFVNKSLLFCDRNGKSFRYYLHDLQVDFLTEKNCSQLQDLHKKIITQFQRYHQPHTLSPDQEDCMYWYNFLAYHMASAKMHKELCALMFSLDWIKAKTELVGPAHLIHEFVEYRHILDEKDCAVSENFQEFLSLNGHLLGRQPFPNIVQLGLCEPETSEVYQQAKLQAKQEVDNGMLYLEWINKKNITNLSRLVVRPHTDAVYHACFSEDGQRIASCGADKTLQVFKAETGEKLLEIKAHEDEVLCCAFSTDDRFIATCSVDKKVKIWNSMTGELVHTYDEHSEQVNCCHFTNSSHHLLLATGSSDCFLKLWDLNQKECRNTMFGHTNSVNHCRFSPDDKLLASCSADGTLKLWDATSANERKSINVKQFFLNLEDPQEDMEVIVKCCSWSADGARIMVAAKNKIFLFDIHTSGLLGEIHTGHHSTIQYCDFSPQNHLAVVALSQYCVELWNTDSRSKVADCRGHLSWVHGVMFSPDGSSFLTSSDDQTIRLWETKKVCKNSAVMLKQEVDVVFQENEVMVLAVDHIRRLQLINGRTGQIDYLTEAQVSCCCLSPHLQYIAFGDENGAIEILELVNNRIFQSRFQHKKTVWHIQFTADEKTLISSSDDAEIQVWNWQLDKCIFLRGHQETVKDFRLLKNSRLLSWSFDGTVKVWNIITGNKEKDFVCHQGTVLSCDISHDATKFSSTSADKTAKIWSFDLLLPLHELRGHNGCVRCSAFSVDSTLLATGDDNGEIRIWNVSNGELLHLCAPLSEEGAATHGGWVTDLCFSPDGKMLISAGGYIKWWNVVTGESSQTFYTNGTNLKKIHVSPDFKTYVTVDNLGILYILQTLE

In this experiment the target is Apoptotic protease-activating factor 1 (Homo sapiens) (UniProt O14727). The experiment in a line: inhibitors of human Apaf-1 apoptosome, primary screen, biochemical, DEVD-Rh110 fluorescence, uHTS (AID 489030).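 Also: plate controls were DMSO wells for no effect and DEVD-CHO caspase inhibitor wells for full effect.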 The settings on record: reconstituted apoptosome caspase-3 activity, at 20 µM, hits give high values. Put shortly:
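Material: cell-free apoptosome with Apaf-1, procaspase-3 and caspase-9; Buffer or medium: Hepes pH 7.5 with detergent and BSA; Reagent: cytochrome c trigger plus (Z-DEVD)2-Rh110 caspase-3 substrate; Times: compound with Apaf-1, dATP, procaspase-3 30 min, then 50 min reaction, room temperature; Technique: Rh110 fluorescence intensity.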
On to `Cc1cccc(C)c1Nc1nnc(SCC(=O)NCCCN2CCCC2=O)s1`, for which the inhibition (as a rule, the change of the read-out against control, counted positive when it falls) is -3.15%.
As to `Cc1nnc(Sc2nc3c(c(=O)[nH]c(=O)n3C)n2Cc2ccccc2)s1`, the inhibition is 21%.
For the compound `C#CCOCCOCCOCCNc1nc(N2CCN(C(=O)[C@H](CCCCN)n3cc([C@@H](N)C(C)CC)nn3)CC2)nc(N2CCN(C(=O)[C@H](Cc3ccc(O)cc3)n3cc([C@@H](N)C(C)CC)nn3)CC2)n1` (stereo partly specified), the inhibition is -9.37%.
Take `COc1ccc2sc(-c3ccccc3OC)c(-c3ccc(OCCN4CCCC4)cc3)c2c1`: the inhibition was 73.4% (active).
Under `COC(=O)c1ccc(COC(=O)C2CCN(S(=O)(=O)c3c(Cl)cccc3Cl)CC2)o1` stands 0.83%; under `CCCN1CCn2c3c(c4cc(Br)ccc42)CCCC31` (stereo unspecified), 12.8%.
`Cc1nn(Cc2ccccc2)c2c1C(c1ccccc1)C(C#N)=C(N)O2` (stereo unspecified): the inhibition is 7.58%.
Take `O=C(CN1CCOCC1)N/N=C/c1ccc(-c2ccc(Br)cc2)o1`: the inhibition is -12%.
Regarding `Cc1ccc(N=C2NC(=O)/C(=C/C=C/c3ccco3)S2)cc1C`, the inhibition is 61.8% (active).
Regarding `O=C(COc1ccccc1[N+](=O)[O-])N/N=C/c1ccc[nH]1`, the inhibition is -17.6%.
Under `O=C(CS(=O)(=O)c1cn(Cc2cccc(F)c2)c2ccccc12)N1CCCCC1` stands 18.4%; under `Cc1c(CCC(=O)O)c(=O)oc2cc3occ(-c4ccccc4)c3cc12`, -15.7%.
On to `O=C1C(Cl)=C(N2CCOCC2)C(=O)N1c1ccccc1`, for which the inhibition is -17.1%.
Regarding `C#CCOCCOCCOCCNc1nc(N2CCN(C(=O)C([C@@H](C)O)n3cc([C@@H](N)CCCCN)nn3)CC2)nc(N2CCN(C(=O)[C@H](CCCCN)n3cc(CN)nn3)CC2)n1` (stereo partly specified), the inhibition was 42.2% (active).
`Oc1cc(O)c2c(c1)OC(c1ccc(O)c(O)c1)C(O)C2` (stereo unspecified): the inhibition was -2.63%.
Under `COCCNc1nc(-n2nc(C)cc2C)nc2sc3c(c12)CCCC3` stands 8.1%.
As for `CCC(CO)Oc1cc(NCc2ccccc2)c2ncn(C3CCCC3)c2c1` (stereo unspecified), the inhibition is 32.6%.
For `COc1ccc(NC(=O)CCNS(=O)(=O)c2ccc3c(c2)c(=O)n(C)c(=O)n3C)cc1OC`, the inhibition was -6.12%.
Turning to `O=C1NC(c2ccc(-c3ccccc3[N+](=O)[O-])o2)C(C(=O)c2ccc(Cl)cc2)C(O)(C(F)(F)F)N1` (stereo unspecified), the inhibition was 36.8%.
Under `COc1cccc(OCc2nnc3n2N=C(c2ccccc2)C(CC(=O)O)S3)c1` (stereo unspecified) stands -0.294%; under `COc1ccc(S(=O)(=O)N2CCCCC2)cc1NC(=O)C1CC(=O)N(c2ccc3c(c2)OCCO3)C1` (stereo unspecified), 18.5%; under `COC(=O)[C@@H]1C[C@@]2(O)[C@H](O)[C@H](O)[C@H](O)C[C@H]2N1Cc1ccc(C(C)(C)C)cc1`, 10.6%.
For the compound `Cc1cccc(OCC(=O)NC2CC(C)(C)NC(C)(C)C2)c1`, the inhibition is 0.115%.
In the case of `COc1ccc(NC(=O)c2cccc3c2C(=O)N(CC2CCCO2)C3)cc1OC` (stereo unspecified), the inhibition was 2.96%.
As for `NC(N)=N/N=C/c1ccc(OCc2ccc(Cl)cc2Cl)cc1`, the inhibition was 65.5% (active).
Under `CC1CC(=O)Nc2ccccc2N1S(=O)(=O)c1cccs1` (stereo unspecified) stands -4.75%.

The record behind these values is PubChem BioAssay AID489030 (Sanford-Burnham Center for Chemical Genomics, 2010).
